From ChEMBL document CHEMBL1140409, “Discovery of potent, nonsystemic apical sodium-codependent bile acid transporter inhibitors (Part 2)” (J Med Chem, 2005)

Key:
[1] = Amount (dissolved in aqueous Tween-80) in bile of rat was determined by fecal bile acid content for 45 min in a 37 degree C; format: ADME, tissue-based, Feces; parameters: concentration or dose not given beside the values; settings: in vivo, 0.75 h
Procedure, shortened: (§1)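 Male Wistar rats (275–300 g) were gavaged once each morning for 4 days at 5, 0.2 or 0.04 mpk in aqueous 0.2% (v/v) Tween-80 (2 mL/kg). Feces from the final 48 h were homogenized in twice their weight of water. Homogenate was diluted in butanol/water (2:0.6), extracted 45 min at 37 °C, centrifuged, and bile acids (μmol/day) measured enzymatically. Scores compared against a reference analogue at 0.04 mg/kg.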

[2] = Efficacy to increase fecal bile acid excretion; ++ is even more effective; format: ADME, tissue-based, Feces; settings: rat; procedure, shortened: as §1
[3] = target: T1, Ileal sodium/bile acid cotransporter (Homo sapiens, UniProt Q12908); assay: In vitro inhibition of ASBT mediated uptake of [14C]taurocholate (5 uM) in baby hamster cells expressing human IBAT; format: cell-based
T1 sequence (Q12908 whole entry): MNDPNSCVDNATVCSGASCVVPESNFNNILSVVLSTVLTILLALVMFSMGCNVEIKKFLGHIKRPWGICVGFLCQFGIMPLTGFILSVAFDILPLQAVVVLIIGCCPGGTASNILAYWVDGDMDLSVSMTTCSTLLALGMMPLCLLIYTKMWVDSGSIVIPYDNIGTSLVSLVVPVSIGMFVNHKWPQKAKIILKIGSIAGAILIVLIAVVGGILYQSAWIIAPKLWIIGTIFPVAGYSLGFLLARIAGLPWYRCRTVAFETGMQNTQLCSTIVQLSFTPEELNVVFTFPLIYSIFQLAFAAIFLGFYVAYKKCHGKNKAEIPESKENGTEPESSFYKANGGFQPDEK

[4] = Maximum biliary concentration (dissolved in aqueous Tween-80) was determined on intragastric administration at 5-0.04 mg/kg in […] of rat gavage model; format: ADME, organism-based, Bile; parameters: dose 0.04 mg/kg, route […]; settings: […] (blood), po
[5] = Maximum biliary concentration (dissolved in aqueous Tween-80) was determined on intragastric administration at 5-0.04 mg/kg in portal vein of rat gavage model; format: ADME, organism-based, Bile; parameters: dose 0.04 mg/kg, route […]; settings: po
[6] = Efficacy to increase fecal bile acid excretion; + is more efficacious; format: ADME, tissue-based, Feces; settings: rat; procedure, shortened: as §1

| Activity [1] | Efficacy [2] | IC50 [3] | Cmax [4] | Cmax [5] | Efficacy [6] | Structure (SMILES) |
| --- | --- | --- | --- | --- | --- | --- |
| 0.03% | Even more effective | 1 nM | – | – | – | CCCCC1(CCCC)CS(=O)(=O)c2ccc(N(C)C)cc2[C@@H](c2ccc(OCc3ccc(C[n+]4ccccc4)cc3)cc2)[C@H]1O |
| 15.04% | – | 27 nM | 960 ng/mL | – | – | CCCCC1(CCCC)CS(=O)(=O)c2ccc(N(C)C)cc2[C@@H](c2ccc(OCC(=O)O)cc2)[C@H]1O |
| 3.3% | Even more effective | 8.5 nM | 5100 ng/mL | 1100 ng/mL | – | CCCCC1(CCCC)CS(=O)(=O)c2ccc(N(C)C)cc2[C@@H](c2ccc(OCCCCC(=O)O)cc2)[C@H]1O |
| 0.17% | – | 4 nM | – | – | More efficacious than analogue 2 | CCCCC1(CCCC)CS(=O)(=O)c2ccc(N(C)C)cc2[C@@H](c2ccc(OCc3cccc(CN(CC(=O)O)CC(=O)O)n3)cc2)[C@H]1O |
